Reference: ChEMBL document CHEMBL4017487, “Design and Synthesis of γ- and δ-Lactam M1 Positive Allosteric Modulators (PAMs): Convulsion and Cholinergic Toxicity of an M1-Selective PAM with Weak Agonist Activity” (J Med Chem, 2017)
Active and inactive are the calls of the source. The rule behind the calls is not given here.

Experiments:
[1] = (§1) Agonist activity at muscarinic acetylcholine receptor M1 in Hartley guinea pig ileum longitudinal muscle myenteric plexus assessed as tissue contraction after 10 mins; details: Cavia porcellus
Cavia porcellus = organism: Cavia porcellus; test: as §1
Rattus norvegicus [2] = test: Toxicity in rat assessed as unbound brain concentration at 45 mg/kg, po administered as single dose; format: organism-based; details: in vivo
[3] = target: T1, Muscarinic acetylcholine receptor M5 (Homo sapiens, UniProt P08912); test: Positive allosteric modulation of human muscarinic acetylcholine receptor M5 expressed in CHO cells assessed as increase in acetylcholine-induced calcium mobilization up to 10 uM preincubated for 10 mins followed by acetylcholine addition by Fluo-8-AM dye based FLIPR assay; format: cell-based
T1 sequence (P08912 whole entry): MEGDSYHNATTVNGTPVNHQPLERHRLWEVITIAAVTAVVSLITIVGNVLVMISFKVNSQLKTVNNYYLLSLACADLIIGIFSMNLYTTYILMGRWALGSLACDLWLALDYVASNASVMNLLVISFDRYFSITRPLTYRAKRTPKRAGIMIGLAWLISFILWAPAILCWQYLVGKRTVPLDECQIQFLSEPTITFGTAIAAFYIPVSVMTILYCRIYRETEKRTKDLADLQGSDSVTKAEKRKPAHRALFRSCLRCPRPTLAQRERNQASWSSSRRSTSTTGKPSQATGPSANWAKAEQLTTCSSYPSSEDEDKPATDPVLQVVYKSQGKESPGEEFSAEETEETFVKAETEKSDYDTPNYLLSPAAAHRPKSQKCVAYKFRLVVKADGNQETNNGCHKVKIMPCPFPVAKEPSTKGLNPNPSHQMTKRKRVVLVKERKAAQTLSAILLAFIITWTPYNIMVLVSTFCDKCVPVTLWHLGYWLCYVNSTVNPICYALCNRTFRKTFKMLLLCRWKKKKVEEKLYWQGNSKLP
Procedure, shortened: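 Recombinant functional human M2–M5 assays, each run in agonist and PAM modes at concentrations up to 10 μM.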

[4] = Ratio of unbound Cmax in rat brain assessed as convulsions at 45 mg/kg, po administered as single dose to unbound brain concentration for agonist activity at muscarinic acetylcholine receptor M1 in C57BL/6 mouse assessed as required to show 2 fold increase in IP1 accumulation in striatum at 1 to 10 mg/kg, sc; format: organism-based
[5] = target: T2, Muscarinic acetylcholine receptor M1 (Homo sapiens, UniProt P11229); test: Activity at human muscarinic acetylcholine receptor M1 expressed in CHO cells assessed as increase in calcium mobilization incubated for 10 mins by Fluo-8-AM dye based FLIPR assay; format: cell-based
T2 sequence (P11229 whole entry): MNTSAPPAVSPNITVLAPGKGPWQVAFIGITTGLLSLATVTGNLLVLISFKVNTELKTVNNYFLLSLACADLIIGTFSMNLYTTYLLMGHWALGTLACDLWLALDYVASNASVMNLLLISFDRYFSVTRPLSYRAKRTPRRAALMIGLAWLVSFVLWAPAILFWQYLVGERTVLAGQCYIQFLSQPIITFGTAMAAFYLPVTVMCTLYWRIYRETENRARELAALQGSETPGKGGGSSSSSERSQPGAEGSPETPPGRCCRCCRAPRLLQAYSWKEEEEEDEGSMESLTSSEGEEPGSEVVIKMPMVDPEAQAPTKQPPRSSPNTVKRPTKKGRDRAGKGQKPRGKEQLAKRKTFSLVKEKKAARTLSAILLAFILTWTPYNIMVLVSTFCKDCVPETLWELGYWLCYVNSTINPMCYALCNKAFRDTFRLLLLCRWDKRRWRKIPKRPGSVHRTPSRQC

Canis familiaris [6] = test: Unbound Cmax in dog plasma at 15 mg/kg, po administered as single dose using spray dried dispersion formulation; format: ADME, organism-based, Canis lupus familiaris; details: in vivo
[7] = Ratio of AUC in dog brain to plasma at 0.5 mg/kg, po or 0.1 mg/kg, iv administered as single bolus dose; format: ADME, organism-based, Canis lupus familiaris; details: read-out: Ratio AUC
Procedure, shortened: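 Brain/plasma ratio computed from AUC of total drug in brain and total drug in plasma.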

Brain = test: Unbound brain concentration in scopolamine-induced memory impairment Wistar rat model at 3.2 mg/kg, sc measured after 1.25 hrs by LC-MS/MS analysis; format: ADME, organism-based; details: in vivo
[8] = target: T2, Muscarinic acetylcholine receptor M1; test: Agonist activity at human muscarinic acetylcholine receptor M1 expressed in CHO cells assessed as increase in calcium mobilization at 30 uM incubated for 10 mins by Fluo-8-AM dye based FLIPR assay relative to acetylcholine; format: cell-based
Rattus norvegicus [9] = test: Toxicity in rat assessed as unbound Cmax in plasma required to show convulsions at 45 mg/kg, po administered as single dose; format: organism-based; details: in vivo
Rattus norvegicus [10] = test: Reversal of scopolamine-induced memory impairment in Wistar rat assessed as […] in hidden platform during 5 days training period at 0.32 to 3.2 mg/kg, sc administered 15 mins prior to test for 5 consecutive days followed by scopolamine challenge 30 mins prior to test by Morris water maze test; format: functional, organism-based
Canis familiaris [11] = test: Unbound AUC (0 to 24 hrs) in dog plasma at 5 mg/kg, po administered as single dose using spray dried dispersion formulation; format: ADME, organism-based, Canis lupus familiaris; details: in vivo
Canis familiaris [12] = test: Cholinergic toxicity in dog assessed as emesis at 5 mg/kg, po administered as single dose using spray dried dispersion formulation after 1 to 4 hrs; format: organism-based, Canis lupus familiaris; details: in vivo
Procedure, shortened: (§2)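 Dog single oral dose escalation: 1/sex at 5 mg/kg for each formulation; 1 female at 15 mg/kg. Spray-dried dispersion: 23% drug loading with 0.5% methylcellulose and 100 mM citrate buffer. Clinical signs timed in approximate hours postdose; unbound plasma Cmax.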

[13] = Positive allosteric modulation of muscarinic acetylcholine receptor M1 in Hartley guinea pig ileum longitudinal muscle myenteric plexus assessed as increase in acetylcholine-induced tissue contraction after 10 mins in presence of donepezil; details: Cavia porcellus
Canis familiaris [14] = test: Toxicity in dog assessed as ataxia at 15 mg/kg, po administered as single dose using spray dried dispersion formulation after 0.8 hrs; format: organism-based, Canis lupus familiaris; details: in vivo; procedure, shortened: as §2
[15] = Clearance in rat at 0.5 mg/kg, iv administered as single bolus dose; format: ADME, organism-based; details: in vivo
Procedure, shortened: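 Rat, single IV bolus of 0.5 mg/kg as a solution in 20% HPBCD; observed plasma clearance.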

Cc1cc2c(cc1Cc1ccc(-c3cocn3)cc1)C(=O)N([C@H]1CCOC[C@@H]1O)C2
EC50 [1]: 92 nM | Activity (Cavia porcellus): Dose-dependent effect | Drug uptake(free) (Rattus norvegicus [2]): 460 to 760 nM | Activity [3]: Not Active | selectivity ratio [4]: 20 | Kb [5]: 3 µM | fCmax (Canis familiaris [6]): 1067 nM | Kp [7]: 0.7 | Drug uptake(free) (Brain): 40 nM | Activity [8]: 23% | fCmax (Rattus norvegicus [9]): 2310 nM | Activity (Rattus norvegicus [10]): Active | fAUC (Canis familiaris [11]): 3.85 µM·h | Activity (Canis familiaris [12]): Toxic | EC50 [13]: 46 nM | Activity (Canis familiaris [14]): Toxic | clearance [15]: 2.4 mL/min/kg
